Structures can show the parent of a compound that is named as a salt. Calls of active or inactive are those of the source. The calls are words filed in the database; no cut-off is given here. A value given as a limit tells only on which side of the number the result lay.

As usually defined, the IC50 is the concentration needed to halve the response being measured. By inhibition in vivo is commonly meant the share of the control response that was lost under treatment.

Experiment [1] concerns Plasmodium falciparum. The experiment in a line: Antiplasmodial activity against Plasmodium falciparum. The class given is functional, organism-based. The method in brief:
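P. falciparum (K1 and 3D7) kept in continuous Trager–Jensen culture and tested at 1–2% initial parasitemia and 3% hematocrit. DMSO stocks (5 mg/mL) were diluted in complete medium across a 100–0.006 range and tested in triplicate for 48 h at 37°C. Growth was read by optical microscopy as IGP% = 100[1 − (parasitemia with sample / untreated control parasitemia)].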

Experiment [2] is described as follows: Cytotoxicity against mouse macrophages after 18 hrs by MTT assay. The class given is cell-based. The settings on record: Macrophage.
The test system of experiment [3] is Plasmodium berghei. As to the kind of experiment: Antimalarial activity against Plasmodium berghei infected in mouse assessed as mouse mean survival time at 50 mg/kg, po. Format: functional.
The subject of experiment [4] is Plasmodium berghei. As to the kind of experiment: Antimalarial activity against Plasmodium berghei infected in mouse assessed as suppression of parasitemia at 10 mg/kg, po by Peters 4 day suppressive test. The class given is functional. The settings on record: 96 h.
Experiment [5] concerns Plasmodium falciparum. As to the kind of experiment: Antiplasmodial activity against multi-drug resistant Plasmodium falciparum K1 in human erythrocytes assessed as growth inhibition after 48 hrs by optical microscopy. The settings on record: K1, 48 h. Format: functional, organism-based. In a few lines: (§1)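 Parasites were kept in continuous culture by the Trager and Jensen method. The microtest used 1–2% initial parasitemia and 3% hematocrit. Samples came from 5 mg/mL DMSO stocks, serially diluted in complete medium and added to parasitized red cells in triplicate. Plates were incubated 48 h at 37°C and read by optical microscopy. Growth inhibition % = 100[1 − (parasitemia with sample/parasitemia of untreated controls)].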

A short description of experiment [6]: Selectivity index, ratio of IC50 for mouse macrophages to IC50 for Plasmodium falciparum.
Experiment [7] concerns Plasmodium falciparum. The experiment in a line: Antiplasmodial activity against drug susceptible Plasmodium falciparum 3D7 NF54 isolate in human erythrocytes assessed as growth inhibition after 48 hrs by optical microscopy. The class given is functional, organism-based. The settings on record: 3D7 NF54, 48 h. In a few lines:
as §1

The test system of experiment [8] is Plasmodium berghei. The experiment in a line: Antimalarial activity against Plasmodium berghei infected in mouse assessed as total elimination of parasitemia at 50 mg/kg, po after 5 to 7 days. Format: functional, organism-based. More on the design: dose 50 mg/kg.
In experiment [9] the test system is Plasmodium berghei. The experiment in a line: Antimalarial activity against Plasmodium berghei infected in mouse assessed as suppression of parasitemia at 50 mg/kg, po after 5 to 7 days. Format: functional.
Experiment [10] concerns Plasmodium berghei. As to the kind of experiment: Antimalarial activity against Plasmodium berghei infected in mouse assessed as suppression of parasitemia at 10 mg/kg, po after 5 to 7 days. Format: functional.
For another experiment, the system named is MRC5. The experiment in a line: Cytotoxicity against human MRC5 cells after 48 hrs by Alamar blue assay. The settings on record: MRC5, 48 h. Format: cell-based. In a few lines:
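MRC-5 fetal lung fibroblasts were grown in DMEM with 10% FBS, 2 mM glutamine and penicillin/streptomycin at 37°C under 5% CO2, seeded at 10^4 cells/well, and dosed with DMSO-dissolved compounds after 24 h for 48 h. Negative controls had 0.1% DMSO. Alamar Blue was added 2 h before the end, with fluorescence read at 530–560 nm excitation and 590 nm emission.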
On the technique in general: Alamar Blue is a resazurin reagent that responds to reducing activity.

In turn, `Cc1c2ccncc2c(C)c2c1[nH]c1ccccc12` [listing 1 of 2 here] yielded an IC50 in the experiment on Plasmodium falciparum [1] of 600 nM.
As for `Cc1c2ccncc2c(C)c2c1[nH]c1ccccc12` [ELLIPTECINE], the IC50 in the experiment with Plasmodium falciparum [1] (Plasmodium falciparum) is 1130 nM; in experiment [2], greater than 140000 nM; with Plasmodium falciparum [5] it was 810 nM; in the experiment with Plasmodium falciparum [7], 350 nM. Also, the MST with Plasmodium berghei [3] is greater than 40 days. In addition, in the experiment on Plasmodium berghei [4], the inhibition in vivo at 10 mg/kg stood at 70%. The “Ratio IC50” value in experiment [6] is greater than 290.
`Cc1c2ccncc2c(C)c2c1[nH]c1ccccc12` [listing 2 of 2 here]: the inhibition result with Plasmodium berghei [8] is “Active”.
In the experiment on Plasmodium falciparum [1] (Plasmodium falciparum), `COc1ccc2[nH]c3c(C)c4ccncc4c(C)c3c2c1` came in with an IC50 of 1150 nM.
As to `Cc1nccc2c(C)c3[nH]c4ccccc4c3cc12`, the inhibition in vivo at 50 mg/kg in the experiment on Plasmodium berghei [9] was determined as 90%. Further, the figures for the IC50 (in experiment [2]; in the experiment with Plasmodium falciparum [7]) were greater than 140000 nM and 1200 nM, respectively. For the same compound, the inhibition in vivo at 10 mg/kg with Plasmodium berghei [10] was 48%. The “Ratio IC50” value in [6] is greater than 290.
As to `C=C[C@H]1CN2CC[C@H]1C[C@H]2[C@H](O)c1ccnc2ccc(OC)cc12` [QUININE SULFATE], the IC50 in experiment [2] was greater than 140000 nM; in the experiment with Plasmodium falciparum [5], 120 nM; in the experiment with Plasmodium falciparum [7], 150 nM.
For `Cc1c2c(c(C)c3c1[nH]c1ccccc13)CN(C)CC2`, the figures for the IC50 in the experiment with MRC5, in the experiment on Plasmodium falciparum [5] and in the experiment with Plasmodium falciparum [7] were greater than 50 µg/mL, 4200 nM and 13000 nM, respectively.
`Cc1c2ccncc2c(C)c2c1[nH]c1ccc([N+](=O)[O-])cc12`: in the experiment on Plasmodium falciparum [5], the IC50 is 550 nM.
In the experiment on Plasmodium falciparum [1] (Plasmodium falciparum), `Cc1c2c(c(C)c3c1[nH]c1ccccc13)C=NCC2` had an IC50 of 1010 nM.
The compound `CCN(CC)CCCC(C)Nc1ccnc2cc(Cl)ccc12` (stereo not drawn) [CHLOROQUINE PHOSPHATE] registered an IC50 in experiment [2] greater than 140000 nM.
In the experiment with Plasmodium falciparum [1] (Plasmodium falciparum), `Cc1c2ccncc2c(C)c2c1[nH]c1ccc(O)cc12` came in with an IC50 of 300 nM.
In the case of `Cc1c2ccncc2c(C)c2c1[nH]c1c([N+](=O)[O-])cccc12`, the IC50 with MRC5 was greater than 50 µg/mL; in the experiment on Plasmodium falciparum [5], 13000 nM; in the experiment on Plasmodium falciparum [7], 17000 nM.
